D1 mod: allosteric modulators of human D1 dopamine receptor; P21728; HEK293 D1, CRE-luciferase, dopamine EC30 potentiation; actives deviate in either direction; B-score at 10 µM; 5.9% of 58,000 active; AID 641;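 active = luminescence count or its row- and column-corrected plate score outside the 99.7% band of the plate's sample wells, on either side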
Target sequence (P21728 whole entry, looked up): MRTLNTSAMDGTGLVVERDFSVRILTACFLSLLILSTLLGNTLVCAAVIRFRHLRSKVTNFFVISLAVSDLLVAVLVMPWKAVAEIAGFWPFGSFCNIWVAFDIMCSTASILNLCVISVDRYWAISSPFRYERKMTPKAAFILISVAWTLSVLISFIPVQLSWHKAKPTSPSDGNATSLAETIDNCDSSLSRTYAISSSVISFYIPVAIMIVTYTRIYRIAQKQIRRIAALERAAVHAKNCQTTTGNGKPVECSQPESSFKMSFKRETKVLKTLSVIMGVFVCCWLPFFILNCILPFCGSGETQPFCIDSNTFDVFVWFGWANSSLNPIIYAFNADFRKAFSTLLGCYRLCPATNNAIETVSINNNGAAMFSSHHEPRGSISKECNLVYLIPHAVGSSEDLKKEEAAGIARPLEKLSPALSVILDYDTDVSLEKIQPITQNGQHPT
M1 antag: antagonists of rat M1 muscarinic receptor | CHO-M1 cells, Fluo-4 calcium, ACh EC80 antagonist mode; active compounds read low | B-score at 10 µM | 3.4% of 64,000 active;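 active = calcium fluorescence response, raw or row-and-column corrected B-score, differing from the plate sample mean either way at a set confidence level, mostly lower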
M1 agonist: agonists of M1 muscarinic receptor. 3% of 64,000 active. CHO-M1 cells, Fluo-4 calcium fluorescence, agonist mode; active compounds read high. AID 626. B-score at 10 µM;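 active = fluorescence rise, raw or as B-score row- and column-corrected plate score, outside the 99.7% band of its plate's samples, either direction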
Htt clearance: compounds clearing mutant huntingtin protein. HeLa Exon1htt(103Q)mCFP, aggregate imaging; zero = plate's median compound well. inhibition, % at 1.5 µM. 0.42% of 47,000 active. AID 853;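 active = inhibition of aggregate fluorescence above about 70%, also judged a hit by eye on the cell image, limit read from the data, passing the limit was not always enough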;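 note: cells exposed to compound for three days before fixation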
AP complement: orthogonal test for alternative complement pathway inhibitors; Human serum alternative complement pathway, LPS-coated ELISA, C3 deposition; tested in compound mixtures; inhibition, % at 5 µM; 0.08% of 62,000 active; AID 1235;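 active = inhibition above 30% in each of the two pooled mixtures holding the compound, so the lower value exceeds 30%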;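 note: 0% = serum in Mg-EGTA without compound and 100% = EDTA serum blank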
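Test system: human serum complement alternative pathway, C3 deposition onto LPS / Medium: Mg2+-EGTA GVB++ buffer containing human serum at 1:15 dilution / Probe or stimulus: Plate-bound LPS / Times: 1 h at 37 °C / Signal: ELISA with HRP anti-human C3 antibody, TMB substrate, absorbance 450 nm / Measure: percent inhibition / Repeats: two pool placements per compound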
D1 PAM confirm: D1 receptor (human) allosteric modulation, confirmed. luminescence at 10 µM. HEK293 D1 CRE-luciferase, dopamine EC30 potentiation; active compounds read high. 88% of 2,200 active. shares compounds with D1 mod;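 active = luminescence in either of two replicates above the same-plate mean plus 3 SD of the low-dose dopamine control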
D1 ag no DA: activates D1 CRE-luciferase signal without dopamine present; shares compounds with D1 mod; HEK293 D1 CRE-luciferase, luminescence, no dopamine; active compounds read high; luminescence at 10 µM; 0.8% of 1,900 active; in the data active = luminescence above about 3900
Isoprot counter: isoproterenol response counter-screen activity for D1 modulators | shares compounds with D1 mod | HEK293 D1 CRE-luciferase, isoproterenol EC30 counter-screen | calls only at 10 µM | 63% of 2,200 active | AID 647;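 active = luminescence in either replicate above plate mean of wells with a partly effective reference agonist dose plus 3 SD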;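 note: isoproterenol raises cAMP through native beta-adrenoceptor Gs so signal bypasses D1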
An asterisk follows results filed as active; i = inactive; x = no result given; + = active, no number. Hits are enriched below; roughly 9% of the tested compounds scored in any of these assays.

SMILES	D1 mod	M1 antag	M1 agonist	Htt clearance	AP complement	D1 PAM confirm	D1 ag no DA	Isoprot counter
COc1ccc(Br)cc1CNC(=O)CCN1C(=O)COc2ccccc21	3.6*	0.064	0.5	x	14	6192*	x	i
CSC1=NCCN1C(=O)c1ccc(Br)o1	5.7*	-0.32	-1	18	-3	11560*	1672	i
Cc1ccccc1OCCN1C(=O)NC2(CCc3ccccc32)C1=O (centres undefined)	-0.41	0.17	0.66	-25	10	x	x	x
Cc1ccc(-n2c(SCC(=O)OC(C)C)nnc2-c2cnccn2)cc1	4.6*	0.62	0.2	-30	-6	8068*	1636	i
C=CCN(CC=C)C(=O)C1CCC(C(=O)N(CC=C)CC=C)CC1 (centres undefined)	-0.016	-0.94	-0.52	-129	-7	x	x	x
COc1ccc(-c2c3c(=O)n(C)c(=O)n(C)c3cn2-c2cc(OC)ccc2OC)cc1	6*	-1.6	-0.97	-41	11	8244*	1200	+
N=C1C=CC=C2C1=NC1(CCCCC1)N2O	1.5	-0.31	-1.1	-206	-4	x	x	x
COc1ccc(-c2csc(/C(C#N)=C(\O)CSc3nccn3C)n2)cc1OC	19*	0.95	1.1	x	0	18552*	1616	+
CCC(C)n1c(-c2cccs2)nc2nc3ccccc3nc21 (centres undefined)	10*	0.0012	0.039	x	8	15740*	1736	+
CCCn1c(C)cc(=O)c2cc(NC(=O)c3cnccn3)ccc21	0.59	x	x	x	0	x	x	x
N#Cc1nc(-c2ccccc2Cl)oc1N1CCOCC1	4.8*	-0.045	0.26	x	9	7844*	1764	i
CCOc1ccc(NC(=O)Cn2nnc(C(=O)NCc3ccccc3OC)c2N)cc1	4.3*	-0.22	0.44	-44	11	4744	1560	i
COc1cc(Br)cc(-c2nc3c(c(=O)[nH]c(=O)n3Cc3ccccc3)n2C)c1O	8.2*	0.12	-0.3	x	17	26460*	1556	+
CCOC(=O)N1CCC(NC(=O)c2cccc3c2C(=O)N(Cc2cccnc2)C3)CC1	3.7*	1.5	0.95	x	16	8400*	1600	i
COc1ccc(OC(C)C(=O)N2CCN(c3ccccn3)CC2)cc1 (centres undefined)	-0.14	0.082	-0.43	x	8	x	x	x
CCCC(=O)Nc1c2c(nn1-c1ccc(C)cc1C)CSC2	-0.051	0.18	0.12	18	22	x	x	x
COc1ccc(CNCCNC(=O)c2ccco2)c(OC)c1OC	0.22	0.022	0.039	x	12	x	x	x
COC(=O)c1ccccc1NC(=O)C1CCN(S(=O)(=O)c2cc(C)ccc2OC)CC1	17*	0.41	1.3	18	1	16104*	1660	+
O=c1cc(-c2ccccc2)nc2n1Cc1ccccc1-2	13*	-0.25	0.94	x	18	11948*	x	+
Cc1noc(C)c1CSc1ncnc2ccccc12	3.9*	-0.3	-0.018	x	10	7560*	1844	i
CCCS(=O)(=O)Nc1cc(C(F)(F)F)ccc1OCCOC	-1.2	1.5	-1.2	13	-5	x	x	x
O=C(O)CCc1ccc(-c2ccc(Cl)cc2)n1CCC(=O)O	x	x	x	4	x	x	x	x
CCOC(=O)c1cnn(-c2cc(C)c3cc(C)cc(C)c3n2)c1N	0.85	0.41	0.24	x	-25	x	x	x
Cc1cc2oc(=O)cc(CN3CCN(Cc4ccccc4)CC3)c2cc1Cl	-0.89	-0.31	0.49	x	12	x	x	x
COc1ccc(Cc2nnc(NC(=O)Cc3cccs3)s2)cc1OC	17*	0.51	-0.62	x	x	27116*	1544	+
CS(=O)(=O)N(CC(=O)N1CCN(c2cccc(Cl)c2)CC1)c1cccc(F)c1	-0.43	-0.059	-0.084	-83	12	x	x	x
CCn1c(SCC(=O)OC)nnc1-c1ccncc1	x	x	x	14	x	x	x	x
COc1ccc(C2=Nn3c(nnc3-c3ccccc3OC)SC2)cc1OC	41*	-0.35	0.0086	x	4	31124*	x	+
CCc1ccc2oc(=O)cc(CN3CCN(c4ccc(F)cc4)CC3)c2c1	-0.48	-0.19	-0.19	x	12	x	x	x
CCCCCCOC(=O)c1ccc(OC(=O)c2cccnc2)cc1	x	x	x	8	x	x	x	x

High-throughput results from PubChem.
